EBI2 antag: antagonists of human EBI2 receptor; inhibition, % at 5 µM; actives 0.81% (n = 360,000); EBI2 beta-arrestin recruitment, luminescence, 7a,25-OHC stimulated; P32249; in the data active means inhibition above about 38%;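 further: enzyme fragment complementation signal reports receptor beta-arrestin coupling in cells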
CXCR6 inh: inhibitors of human CXCR6 receptor; O00574; CHO-K1 PathHunter CXCR6 beta-arrestin, luminescence; inhibition, % at 20 µM; actives 0.36% (n = 360,000); in the data active means inhibition above about 34%, passing the limit was not always enough;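 further: antagonist mode with CXCL16 agonist at 10 nM final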
APJ antag: blocks the human apelin receptor APJ; P35414; CHO-K1 APJ beta-arrestin complementation, luminescence; inhibition, % at 20 µM; actives 0.32% (n = 330,000);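 active means inhibition above about 40% at 20 µM, limit read from the data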;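 further: cells challenged with 10 nM apelin-13 agonist together with compound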
Target sequence (P35414 whole entry, looked up): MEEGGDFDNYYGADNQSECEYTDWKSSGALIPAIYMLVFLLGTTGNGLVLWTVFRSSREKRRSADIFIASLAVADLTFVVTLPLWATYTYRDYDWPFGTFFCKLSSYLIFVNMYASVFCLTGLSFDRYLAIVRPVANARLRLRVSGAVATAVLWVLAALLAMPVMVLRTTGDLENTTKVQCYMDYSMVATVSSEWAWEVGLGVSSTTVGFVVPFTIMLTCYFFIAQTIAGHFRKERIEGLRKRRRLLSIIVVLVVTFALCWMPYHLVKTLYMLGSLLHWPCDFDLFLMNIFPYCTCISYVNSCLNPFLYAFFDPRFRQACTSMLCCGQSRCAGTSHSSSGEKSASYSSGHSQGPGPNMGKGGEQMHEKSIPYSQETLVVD
APJ ag: agonists of human APJ apelin receptor; CHO-K1 APJ PathHunter beta-arrestin, luminescence; 0% DMSO wells, 100% apelin; activation, % at 20 µM; actives 0.11% (n = 330,000);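 active means activation more than six SD over the plate average, tested at 20 µM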
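Assay system: engineered CHO-K1 APJ arrestin reporter cells; Amount: 1000 CHO-K1 reporter cells seeded per well; Dosing: one dose, 20 µM compound, 1% DMSO; Times: compound stimulation 90 min at 25 °C, detection 60 min; Measured by: luminescent beta-gal fragment complementation, chemiluminescent substrate; Read-out: APJ–arrestin association signal; Controls: DMSO vs Apelin-13 10 nM.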
CCR6 antagonist: blocks CCL20-driven beta-arrestin recruitment at human CCR6; P51684; CHO-K1 CCR6 PathHunter beta-arrestin, luminescence, CCL20-stimulated; inhibition, % at 20 µM; actives 0.49% (n = 340,000);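 active means compounds whose inhibition of the agonist-driven luminescence signal at 20 µM reaches about 50%, limit read from the data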;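 further: cells stimulated with CCL20 at 14 nM final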
APJ antag confirm: APJ receptor antagonism confirmation. inhibition, % at 20 µM. APJ beta-arrestin recruitment, luminescence, antagonist mode. AID 2766. shares compounds with APJ antag. actives 66% (n = 950); in the data active means inhibition above about 50%
Numbers stand for hits; 0 = inactive; - = not tested or not shown. Rows were chosen to be rich in hits. Some 1.5% of all compounds tested hit in one or more screens of this group.

SMILES	EBI2 antag	CXCR6 inh	APJ antag	APJ ag	CCR6 antagonist	APJ antag confirm
O=C(N=C1N=C2C=CC=CN2Cc2ccccc21)c1ccc(S(=O)(=O)N2CCOCC2)cc1	0	0	0	0	0	-
NC(=O)c1sc2nc(-c3ccccc3)c3c(c2c1N)CCCC3	0	0	47	0	0	0
Cc1ccc2oc(Nc3nc(-c4ccccc4)cc(=O)[nH]3)nc2c1	-	-	54	0	58	62
Cc1ccc(C)c(-c2cc(C(=O)NNC(=S)NCC(C)C)c3ccccc3n2)c1	0	0	45	0	0	0
COc1cc(/C=C2\SC(=S)N(NS(=O)(=O)c3ccccc3)C2=O)ccc1O	0	0	41	0	0	73
O=C(COC(=O)c1cccnc1Cl)c1ccc(Cl)cc1Cl	0	0	58	0	0	60
CCOC(=O)C1=C(c2ccccc2)N=c2s/c(=C\c3ccc(O)cc3)c(=O)n2C1c1cccs1 (stereo unspecified)	0	0	42	0	53	102
CN1/C(=C\C=C2/SC(=S)N(CC(=O)O)C2=O)C(C)(C)c2ccccc21	0	45	51	0	59	93
CC1=Nc2ccccc2/C1=C/c1sc(=N)n(-c2nccs2)c1O	0	0	46	0	0	53
O=C1C2C3C=CC(C3=C(c3ccccc3)c3ccccc3)C2C(=O)N1CCO (stereo unspecified)	0	0	0	0	0	-
Cc1nsc(Nc2ccc([N+](=O)[O-])cc2)c1C#N	0	50	71	0	56	88
CCOC(=O)C1=C(C)N=c2s/c(=C/c3cccc([N+](=O)[O-])c3O)c(=O)n2C1c1ccccc1 (stereo unspecified)	0	0	50	0	71	99
O=C(O)c1cc2c(ccc3ccccc32)o1	0	0	0	0	0	-
c1ccc(-c2nc(-c3ccco3)cs2)nc1	0	0	53	0	0	0
CC(C)C(NC(=O)c1ccc(C(C)(C)C)cc1)C(=O)NCc1ccccn1 (stereo unspecified)	0	0	41	0	0	0
O=C(NCC[C@H]1CC[C@@H](NC(=O)C2CCOCC2)[C@@H](CO)O1)Nc1ccc(Cl)cc1	0	-	-	-	-	-
CCN(c1ccccc1)S(=O)(=O)c1ccc(Cl)c(NC(=O)CN2C(=O)NC3(CCCC3)C2=O)c1	0	0	41	0	0	66
COc1ccc(C)cc1NC(=O)COC(=O)C1CCN(C(=O)c2ccc(Cl)cc2)CC1	0	0	0	0	0	-
COc1ccc(CN2CCN(C(=O)c3cccc4ccccc34)CC2)c(OC)c1OC	0	0	0	0	0	-
COc1ccc(C=C2C(=O)c3ccccc3C2=O)cc1O	0	0	45	0	0	59
Cc1cc(=O)[nH]c(N=N/C(=N/Nc2ccc(O)cc2)c2ccccc2)n1	0	0	59	0	56	89
CCOc1cc(S(=O)(=O)N2CC=C(c3ccc(F)cc3)CC2)c(OCC)cc1-n1cnnn1	0	0	0	0	0	-
CCOC(=O)C1=C(C)N=c2s/c(=C/c3cccc([N+](=O)[O-])c3O)c(=O)n2C1c1cc(OC)c(OC)c(OC)c1 (stereo unspecified)	0	0	40	0	55	90
CC(=O)c1c(C)[nH]c(C(=O)OCc2cccc(Cl)c2)c1C	0	0	0	0	0	-
COc1ccccc1NS(=O)(=O)c1cc([N+](=O)[O-])ccc1N/N=C/c1c[nH]c2ccccc12	54	0	56	0	50	91
SMILES	EBI2 antag	CXCR6 inh	APJ antag	APJ ag	CCR6 antagonist	APJ antag confirm
C=CCN1C(=O)/C(=C\C=C2\N(C)c3ccccc3C2(C)C)SC1=S	0	0	57	0	71	82
c1ccc(-c2nc3ccccc3[nH]2)cc1	0	0	0	0	0	-
CC(C)=CCc1cc2c(=O)c3c(O)c4c(cc3oc2c(O)c1O)OC(C)C4(C)C (stereo unspecified)	-	-	0	0	-	-
O=C(O)c1ccccc1N=Nc1c(O)[nH]c2ccc([N+](=O)[O-])cc12	0	0	42	0	0	53
Cc1cc(C)c2c(CN3CCCCC3)cc(=O)oc2c1	0	0	43	0	0	0
CCOc1ccccc1CNCCOC	0	0	0	0	0	-
CCN(CC(=O)NCc1ccc(Cl)cc1)C(=O)/C=C/c1ccco1	0	0	0	0	0	-
COc1ccccc1N1CCN(C(=O)c2cc(=O)c3ccc(C)cc3o2)CC1	0	0	0	0	0	-
O=C1/C(=C\c2cccc(O)c2O)SC(=S)N1Cc1ccccc1	0	0	42	0	0	68
COC(=O)c1ccc(OCC(=O)c2ccc(O)cc2O)cc1	0	0	0	0	0	-
CCOc1ccccc1CN1[C@@H](c2ccc(OC)cc2)CC(C(=O)OC)(C(=O)OC)[C@H]1c1ccccc1	0	-	-	-	-	-
C/C(=N\NC(=O)c1cc(Br)ccc1O)c1ccccn1	0	0	44	0	54	0
CC(C)COC(=O)N1CCCCC1c1cc(C(=O)Nc2ccccc2)no1 (stereo unspecified)	0	0	-	-	-	-
O=C1CCN(Cc2ccccc2)C=C1C(=O)c1ccccc1	0	0	-	-	0	-
CN1CCS/C1=C\C=C1/SC(=S)N(CC(=O)O)C1=O	0	0	-	-	0	-
CCN(CC)C(=O)c1cccc(-c2csc(C(O)c3cccc(OC)c3)n2)c1 (stereo unspecified)	0	0	-	-	-	-
COCCCNS(=O)(=O)c1ccc2[nH]c3c(c2c1)CCCCC3	0	0	0	0	0	-
CC(=O)Nc1ccc(NC(=O)C2(C)CC2(Cl)Cl)cc1 (stereo unspecified)	0	0	91	0	0	0
CN1CCN(C(=O)c2ccc(-c3ccccc3)cc2)CC1	0	0	0	0	0	-
Cc1cc(C)c2sc(N(CCCN(C)C)C(=O)c3ccc(S(=O)(=O)N4CCCc5ccccc54)cc3)nc2c1	0	0	47	0	0	57
CCN1CCN(C(=O)NC2CC(=O)N(c3ccc(OC)cc3)C2)CC1 (stereo unspecified)	0	0	0	0	0	-
CCOc1ccccc1N1CCN(C(=O)c2ccc3[nH]c4c(c3c2)CCCC4)CC1	0	0	0	0	0	-
COc1ccc(C)cc1N1CC(C(=O)Nc2cccc(C(=O)NC3CC3)c2)CC1=O (stereo unspecified)	0	0	-	-	-	-
CC1CCCCN1C(=O)CSc1nc2cc3c(cc2c(=O)n1Cc1ccc2c(c1)OCO2)OCO3 (stereo unspecified)	0	0	55	0	0	57
CCCCNC(=O)c1nc(-c2cccnc2)oc1-c1ccc(OC(F)(F)F)cc1	0	-	-	-	-	-
O=S1(=O)CC(N2CCN(Cc3ccccc3F)CC2)CN1Cc1cn(Cc2cccc(Cl)c2)nn1 (stereo unspecified)	0	0	-	-	-	-
Cc1ccc(C)c(S(=O)(=O)Nc2ccc(O)c(C(=O)O)c2)c1	0	0	48	0	0	0
NC(=O)c1sc2nc3c(c(-c4ccc(Cl)cc4)c2c1N)CCCC3	0	0	52	0	0	0
CN(C(=O)CSC1=Nc2ccccc2C2=NC(c3ccccc3)C(=O)N12)C1CCCCC1 (stereo unspecified)	0	47	47	0	52	61
O=C(N/N=C/c1c[nH]c2ccccc12)c1sc2ccccc2c1Cl	0	0	0	0	0	-
